Compounds with a hit are over-represented: about 1.6% of the library has one in this group of screens.
HDAC3 inh – human HDAC3 inhibition; O15379; recombinant HDAC3, fluorogenic peptide/trypsin coupled, fluorescence; inhibition, % at 8.3 µM; actives 0.15% (n = 320,000); AID 2718; in the data active = inhibition above about 26%, passing the limit was not always enough; inconclusive = no clear call, values can overlap the other calls
GASC-1 inh – blocks human GASC-1 demethylase activity; GST-JMJD2C(1-420) H3K9me3 demethylation, DELFIA europium; AID 2099; Q9H3R0; inhibition, % at 2.35 µM; actives 0.069% (n = 330,000);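 active = more than half of a compound's replicate wells show inhibition beyond 50%, single wells judged on their own value; inconclusive = some, but no more than half, of replicates pass 50% inhibition; inactive = no replicate passes 50% inhibition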;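 note: signal counts dimethyl H3K9 product captured on neutravidin plate; 0% = median of DMSO wells and 100% = 0.3 times that DMSO median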
Arr AP2 block – blocks beta-arrestin peptide binding to AP2 adaptin; FITC-arrestin peptide / GST-AP2 beads, flow cytometry; AP2 beta2 appendage carries R879A mutation; actives 0.31% (n = 340,000); AID 504490; inhibition, % at 10 µM;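 active = inhibition above a set limit, near 3 SD of compounds lacking own fluorescence, cut at about 54% in these data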;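 note: plate controls were DMSO wells for no effect and 5 µM unlabelled arrestin peptide for full effect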
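Material – GST-tagged AP2 beta2-adaptin appendage (R879A) on 4 µm glutathione beads · Probe or stimulus – fluorescein-tagged arrestin peptide at 50 nM final · Timing – 12 min plus 1 h, RT · Detection – bead flow cytometry, FITC channel · Read-out basis – inhibition as reduced fluorescein signal on beads, percent · Medium – PBS plus Tween 20 (0.05%) and BSA (0.1%)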
T cell modulator – T cell immune modulators affecting CD8 T cell-vesicle binding; AID 2052; response (vesicle binding), % at 7 µM; 2C CD8+ T cell-vesicle binding, flow cytometry; stronger effect = lower value; actives 0.068% (n = 330,000);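 active = response, share of CD8 T cells binding vesicles, and their 90th percentile fluorescence all below set limits, cut at about 80% in these data, passing the limit was not always enough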;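 note: values below 100% mean blocked vesicle binding to the CD8+ T cells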
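Read-out – percent CD8+ FL2 mean versus row control · System – murine 2C transgenic CD8+ T lymphocytes · Times – 1.5 h cell–vesicle binding at 37 °C, then 20 min icy labelling · Control set – naked vesicles low, QL9 vesicles with vehicle high · Detection – cytometric PE anti-B7-1 and Alexa647 anti-CD8 signals after 1% paraformaldehyde fixation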
LANA-H2B inh – blocks KSHV LANA binding to histone H2A/H2B; Q9QR71; cell-free LANA-H2A/H2B peptide, fluorescence polarization; inhibition, % (test concentration not listed); actives 0.6% (n = 320,000); AID 2629; in the data active = inhibition mostly above about 10%, no sharp cut-off; inactive = mostly below about 6.7%
Pemphigus Ab inh – inhibitors of pemphigus antibody binding to human desmoglein-3 | binding (percent of control), % at 10 µM | actives 0.48% (n = 310,000) | DSG3-coupled beads, scFv-anti-DSG3-GFP binding, flow cytometry; stronger effect = lower value | P32926 | AID 588358;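 active = binding more than 3 SD below its plate's average and above zero; inconclusive = below that plate limit but binding exactly zero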;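 note: hits lower antibody fragment binding to DSG3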
Target sequence (P32926 whole entry, looked up, the tested form may be a part): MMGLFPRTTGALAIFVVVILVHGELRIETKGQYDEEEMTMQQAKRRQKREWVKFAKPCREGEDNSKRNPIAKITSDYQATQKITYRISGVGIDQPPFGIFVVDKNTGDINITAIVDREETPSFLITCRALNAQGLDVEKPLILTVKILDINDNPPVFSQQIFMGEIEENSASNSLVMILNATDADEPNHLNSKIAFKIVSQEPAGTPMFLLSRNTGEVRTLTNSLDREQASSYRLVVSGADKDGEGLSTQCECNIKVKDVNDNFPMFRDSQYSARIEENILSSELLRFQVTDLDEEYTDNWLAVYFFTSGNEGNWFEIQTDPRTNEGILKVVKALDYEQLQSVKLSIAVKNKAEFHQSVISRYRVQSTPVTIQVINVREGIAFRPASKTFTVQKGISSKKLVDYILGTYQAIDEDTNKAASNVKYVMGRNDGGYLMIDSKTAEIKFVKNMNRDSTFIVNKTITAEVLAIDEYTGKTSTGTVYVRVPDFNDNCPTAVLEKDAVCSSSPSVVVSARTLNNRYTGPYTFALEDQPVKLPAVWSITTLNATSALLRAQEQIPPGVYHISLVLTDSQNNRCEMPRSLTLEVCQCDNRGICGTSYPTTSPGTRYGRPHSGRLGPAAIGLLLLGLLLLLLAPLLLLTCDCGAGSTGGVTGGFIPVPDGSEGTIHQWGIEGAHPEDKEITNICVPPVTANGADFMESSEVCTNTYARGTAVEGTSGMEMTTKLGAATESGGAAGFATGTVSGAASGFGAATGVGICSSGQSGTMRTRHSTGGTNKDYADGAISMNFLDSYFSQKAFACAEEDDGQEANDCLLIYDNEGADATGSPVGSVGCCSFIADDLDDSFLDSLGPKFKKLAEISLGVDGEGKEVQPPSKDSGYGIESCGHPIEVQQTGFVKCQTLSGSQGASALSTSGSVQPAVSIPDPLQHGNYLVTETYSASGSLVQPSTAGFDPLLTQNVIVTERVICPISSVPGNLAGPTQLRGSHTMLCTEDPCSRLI
Active calls of the source: *; i = inactive; ? = inconclusive; . = no result given; + = active, no number.

SMILES | HDAC3 inh | GASC-1 inh | Arr AP2 block | T cell modulator | LANA-H2B inh | Pemphigus Ab inh
NCC1CCC(C(=O)Oc2ccc(CCC(=O)O)cc2)CC1 (stereo not drawn) | 81* | 0 | -3 | i | -4 | 99
O=C(CNC(=O)c1ccccn1)N=Nc1c(O)[nH]c2ccccc12 | 8 | -4 | 25 | 279 | -1 | .
CCn1cc(C(=O)NCCCOC)c(=O)c2cc(S(=O)(=O)N3CCCC3)ccc21 | 10 | -2 | 16 | 90 | 14* | 109
CCCOc1ccc(C2C(C(=O)c3ccc(C)o3)=C(O)C(=O)N2Cc2ccco2)cc1 (stereo not drawn) | 0 | -9 | -16 | 269 | 3 | 102
COc1cc(C(=O)NCCc2ccc(F)cc2)ccc1OCC(=O)N1CCOCC1 | . | 10 | 8 | 317 | 6 | 86*
Cc1c([N+](=O)[O-])cc(C(=O)Nc2ccc(NC(=O)c3ccco3)cc2)cc1[N+](=O)[O-] | -1 | 28 | 5 | 62 | -2 | 96*
COc1ccc(C)cc1S(=O)(=O)N1CCC(C(=O)NCCC2=CCCCC2)CC1 | -3 | 4 | 6 | 398 | 2 | 103
COCc1nnc(NC(=O)CCN2C(=O)c3ccccc3C2=O)s1 | 4 | -2 | 4 | 70 | 16* | 95
CCOC(=O)Cc1csc(NC(=O)COc2ccccc2)n1 | 7 | 1 | 4 | 292 | -6 | 65*
O=C(Nc1ccc(-c2nc3ccccc3o2)cc1)c1ccc(N2C(=O)C3C4C=CC(C4)C3C2=O)cc1 (stereo not drawn) | -7 | 0 | 4 | 248 | -1 | 55*
Cc1ccc(NCc2nnc(SCC(=O)c3ccc4c(c3)OCCO4)o2)c(C)c1 | 85* | 2 | 22 | 550 | 0 | 99
O=C(CCn1nc(-c2ccc(Cl)cc2)c2ccccc2c1=O)NN1CCOCC1 | -5 | 3 | -8 | 897 | -3 | 82*
CCc1nn2c(=O)cc(COc3ccc(/C=C4\C(=N)N5N=C(CC(C)C)SC5=NC4=O)cc3)nc2s1 | -13 | 1 | . | 163 | -3 | .
COc1ccc(/C=N/Nc2ncc(Br)cn2)c(OC)c1 | -2 | 8 | -2 | 548 | -2 | 66*
O=C1NC(=S)NC1=Cc1ccco1 | . | . | 5 | . | . | 78*
COc1ccc(OCC(=O)Nc2nnc(S(=O)(=O)N3CCCCCC3)s2)cc1 | -2 | 9 | -2 | 825 | 0 | 105
CC1CCN(C(=O)c2ccc(N3CCOCC3)c([N+](=O)[O-])c2)CC1 | 4 | -12 | 24 | 304 | -1 | 106
O=C(CNC(=O)c1ccccc1)NCC(c1ccco1)N1CCCC1 (stereo not drawn) | -1 | 1 | 21 | 227 | 1 | 141
CCOC(=O)C(NC(=O)N(C)C)(Nc1sc(C)c(CC)c1C#N)C(F)(F)F (stereo not drawn) | 32* | -4 | 2 | 216 | 4 | 113
c1ccc(Nc2nc(-c3ccccc3)ns2)cc1 | 7 | 8 | -3 | 400 | 4 | 58*
CCC(C)NC(=O)c1cc(-c2ccc3c(c2)OCO3)on1 (stereo not drawn) | 7 | -7 | 21 | 241 | 0 | 87
CC(C)c1ccc(N(CC(=O)NCc2ccco2)C(=O)CCC(=O)Nc2ccccn2)cc1 | -6 | 12 | 5 | 272 | 3 | .
COc1ccc(C(=O)CSc2cc(C)[nH]c(=O)n2)cc1 | 61* | 7 | -21 | 366 | -4 | 132
CC1CCCCC1NC(=O)c1c(O)nc2ccccn2c1=O (stereo not drawn) | -11 | -9 | -4 | 358 | -3 | 125
O=C(NCc1ccco1)c1noc2c1CCCC2 | -2 | -1 | -4 | 460 | 1 | 102
SMILES | HDAC3 inh | GASC-1 inh | Arr AP2 block | T cell modulator | LANA-H2B inh | Pemphigus Ab inh
Cc1ccccc1CS(=O)(=O)c1nnc([C@H](Cc2ccccc2)NC(=O)OC(C)(C)C)o1 | 46* | -6 | 7 | 260 | -1 | 96
CCOc1c(Cl)cc(C2NC(=O)NC(C)=C2C(=O)NCc2ccccc2)cc1OC (stereo not drawn) | 3 | -20 | 6 | 193 | 2 | 108
Cc1c(N(C)C)c(=O)n(-c2ccccc2)n1C | -9 | 8 | 20 | 706 | 42* | 104
O=C(COc1ccccc1)NNC(=O)c1cc2ccccc2oc1=O | 0 | 0 | -4 | 346 | -3 | 103
CCC(=O)n1nc(-c2cccnc2)nc1NCc1ccc(F)cc1 | 29* | 17 | 9 | 343 | -1 | 118
COc1ccc(C(C)=O)cc1COC(=O)c1cc(C)nc2ccccc12 | -3 | -4 | 8 | 350 | -2 | 61*
COC(=O)C(Cc1ccccc1)NC(=O)CNC(=O)c1ccccc1OC (stereo not drawn) | -10 | -10 | -6 | 817 | -1 | 96
CS(=O)(=O)N(CC(=O)NCCSc1ccc(Cl)cc1)c1ccc2c(c1)OCO2 | 6 | 0 | -6 | 663 | 19* | 102
Cc1ccc(C2(CCNCc3ccc(N(C)C)cc3)CCOC(C(C)C)C2)cc1 (stereo not drawn) | -2 | -17 | -3 | 212 | 0 | 114
O=C(C[n+]1ccccc1)Nc1ccccc1[N+](=O)[O-] | 0 | -2 | 12 | 426 | 111* | 117
CCC(C(=O)NC1CC1)n1nc(C)c2c(C)n(-c3ccccc3)nc2c1=O (stereo not drawn) | -2 | 5 | -9 | 472 | 19* | 122
O=C(Nc1cc(Cl)ccc1Oc1ccccc1)c1ccccc1F | 0 | -3 | -11 | 225 | 1 | 97
COC(=O)c1cc(O)c(O)c(O)c1 | 7 | 7 | -2 | 591 | 8 | 107
Cc1ccc(OCC(=O)Nc2nnc(S(=O)(=O)N3CCC(C)CC3)s2)cc1 | 0 | . | 7 | 395 | -6 | 74*
CC(=O)c1c2c3c(cccc3n(C)c1=O)C(=O)c1ccccc1-2 | 7 | -4 | . | 129 | 9 | .
COc1ccc(NC(=O)CN(C)S(=O)(=O)c2ccc(Br)s2)cc1OC | -3 | -17 | 6 | 207 | 6 | 110
O=C(Nc1ccccc1)C1CCOC1=O (stereo not drawn) | -3 | 3 | 14 | 542 | 4 | 101
Cn1c(=O)c(Nc2ccc(O)cc2)c2c3c(cccc31)C(=O)c1ccccc1-2 | -3 | 60* | 13 | 65 | 5 | 78
Cc1nonc1OCCN1CCN(c2ccccc2[N+](=O)[O-])CC1 | 3 | 8 | -5 | 187 | 23* | 86
c1ccc(Cn2nnc3c(NCCN4CCOCC4)ncnc32)cc1 | 2 | -3 | 16 | 315 | -12 | 98
O=[N+]([O-])c1cc(CS(=O)(=O)Oc2ccc(Cl)cc2)c(O)c([N+](=O)[O-])c1 | 5 | -4 | 17 | 936 | 3 | 113

Source: PubChem BioAssay (several laboratories)
